Active and inactive are the calls of the source.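 Rule for the calls, unless noted: active = inhibition at or above 50% relative to wild type and mutant plate controls; inactive = inhibition below 50%.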
Experiments:
[1] = inhibitors of TNFa-induced NFkB p65 translocation, primary screen, imaging, HUVEC, MLSMR starter and 10KST1 sets (AID 438;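 active = inhibition above 20% together with a positive visual image hit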;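 note: compound added about 3h40 before a 20 min TNFalpha stimulation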;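 for inhibition: signal is the nuclear over cytoplasmic p65 intensity ratio per well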); details: HUVEC TNFa-induced p65 nuclear translocation; cell count: measured here: nuclei count (cytotoxicity indicator), at 2.08 µM; inhibition: at 2 µM, stronger effect = higher value, 0% TNFa-plus-vehicle, 100% no-TNFa wells
[2] = endothelial E-selectin expression blockers – imaging, HUVEC, immunofluorescence, MLSMR starter and 10KST1 sets, primary screen (AID 487;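 active = visually confirmed hit in the image check and inhibition above 20%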;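 for inhibition: signal is fraction of cell area covered by stained E-selectin grains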;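 for nuclei count: 100% = median nuclei count of all wells on the same plate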); details: HUVEC TNFalpha-induced E-selectin immunofluorescence imaging, at 2 µM; inhibition: stronger effect = higher value; nuclei count: measured here: cell number, toxicity
[3] = Primary imaging screen for DUSP6 inhibitors that restore phospho-Erk in transfected HeLa cells, chemical complementation (AID 609;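 active = compounds giving at least 50% inhibition in the cell-based MKP-3 phosphatase rescue imaging test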;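 for inhibition: phospho-Erk level distribution per well compared with pooled transfected vehicle control wells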); details: HeLa MKP-3 transfected, phospho-Erk imaging KS statistic, at 10 µM, cells stimulated with TPA for 15 min
[4] = target: Dual specificity protein phosphatase 6 (Homo sapiens) (UniProt Q16828); experiment: as above; details: HeLa MKP-3 transfected, phospho-Erk imaging KS statistic; at 10 µM; stronger effect = higher value; cells stimulated with TPA for 15 min
Sequence of Dual specificity protein phosphatase 6 (Homo sapiens) (Q16828 whole entry, looked up): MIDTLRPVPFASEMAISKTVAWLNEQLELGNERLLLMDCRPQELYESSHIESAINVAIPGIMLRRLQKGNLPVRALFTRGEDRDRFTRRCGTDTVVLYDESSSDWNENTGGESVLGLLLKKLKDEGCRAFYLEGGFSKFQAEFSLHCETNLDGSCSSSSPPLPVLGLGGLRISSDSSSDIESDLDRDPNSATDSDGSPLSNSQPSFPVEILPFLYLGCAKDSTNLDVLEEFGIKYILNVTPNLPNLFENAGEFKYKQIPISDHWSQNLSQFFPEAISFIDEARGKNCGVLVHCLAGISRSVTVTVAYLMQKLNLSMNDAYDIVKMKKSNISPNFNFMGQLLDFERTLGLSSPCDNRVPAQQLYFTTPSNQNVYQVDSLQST

[5] = target: Voltage-gated potassium channel subunit beta-2 (Rattus norvegicus) (UniProt P62483); experiment: inhibitors of rat Kvbeta2 reductase activity – biochemical, NADPH fluorescence, primary screen (AID 622;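 active = fluorescence slope higher than the sample average by over 3 SD, cut at about -0.22 in these data, passing the limit was not always enough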;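 note: slope of raw intensity against log time taken from 70 to 1610 s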); details: recombinant KvBeta, 4-cyanobenzaldehyde reduction, at 10 µM, stronger effect = higher value
Sequence of Voltage-gated potassium channel subunit beta-2 (Rattus norvegicus) (P62483 whole entry, looked up): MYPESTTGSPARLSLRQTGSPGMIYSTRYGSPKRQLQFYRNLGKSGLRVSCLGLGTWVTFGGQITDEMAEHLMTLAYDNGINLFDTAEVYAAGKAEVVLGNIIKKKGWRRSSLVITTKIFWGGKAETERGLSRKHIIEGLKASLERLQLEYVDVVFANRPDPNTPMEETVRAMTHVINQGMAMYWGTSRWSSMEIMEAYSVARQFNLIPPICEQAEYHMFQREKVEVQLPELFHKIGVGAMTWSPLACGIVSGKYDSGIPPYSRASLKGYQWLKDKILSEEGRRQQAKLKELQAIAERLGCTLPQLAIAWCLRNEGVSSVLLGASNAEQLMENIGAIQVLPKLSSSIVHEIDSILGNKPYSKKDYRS

[6] = target: Voltage-gated potassium channel subunit beta-2 (Rattus norvegicus) (UniProt P62483); experiment: enhancers of rat Kvbeta2 NADPH turnover – biochemical, NADPH fluorescence, primary screen (AID 623;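 active = NADPH fluorescence slope more negative than the mean of all samples by about 3 SD, 99.7% confidence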;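 note: fluorescence intensity change per second fitted from 20 to 320 s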); details: Recombinant KvBeta, NADPH fluorescence decrease slope, 10 min; at 10 µM; stronger effect = lower value
[7] = target: Muscarinic acetylcholine receptor M4 (Homo sapiens) (UniProt P08173); experiment: M4-linked GIRK flux change, two-sided – cell-based, HEK293 M4/GIRK, thallium flux, BTC-AM, M4 allosteric agonist project, primary screen (AID 625;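 active = fluorescence slope after compound addition differing from the mean of all tested samples at 99.7% confidence, mostly higher but some lower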;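 note: thallium influx through GIRK channels coupled to M4 in HEK293 cells with BTC-AM dye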); details: at 10 µM, actives lie on both sides
Sequence of Muscarinic acetylcholine receptor M4 (Homo sapiens) (P08173 whole entry, looked up): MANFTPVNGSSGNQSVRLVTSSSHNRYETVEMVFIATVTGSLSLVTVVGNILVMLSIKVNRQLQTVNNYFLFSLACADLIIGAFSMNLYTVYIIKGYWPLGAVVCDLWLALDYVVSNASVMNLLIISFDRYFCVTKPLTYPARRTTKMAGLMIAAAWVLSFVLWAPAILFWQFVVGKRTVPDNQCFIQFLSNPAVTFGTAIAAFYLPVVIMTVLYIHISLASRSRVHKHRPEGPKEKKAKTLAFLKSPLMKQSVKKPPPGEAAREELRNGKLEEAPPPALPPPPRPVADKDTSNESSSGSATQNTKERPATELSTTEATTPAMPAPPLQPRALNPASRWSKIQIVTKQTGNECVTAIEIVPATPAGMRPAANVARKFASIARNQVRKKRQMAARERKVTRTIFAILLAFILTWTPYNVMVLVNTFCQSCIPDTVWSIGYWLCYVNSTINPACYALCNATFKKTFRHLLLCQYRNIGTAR
Summary of the method: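 Material: HEK293 cells with M4 receptor and GIRK channels; Times: cells overnight at 37 °C, BTC-AM loading 1 h, reads 2 min total; Technique: kinetic BTC-AM fluorescence sampled at 1 Hz, 10 s pre-addition baseline; Read-out basis: slope over 15–24 s of trace normalized to starting intensity; Controls: carbachol positive, DMSO negative.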

[8] = inhibitors of larval lipid processing in zebrafish, primary screen, whole organism, PED6 fluorescence, gall bladder and intestine (AID 686;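 active = a full or partial loss of lipid-probe fluorescence in the fish gall bladder, intestine or both, judged by eye; inactive = no fluorescence loss, or compound toxic to the fish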;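 note: larvae 5 to 7 days old with five fish per well; signal comes from phospholipase A2 cleavage of quenched PED6 carried via bile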); details: Zebrafish larvae PED6 lipid processing, fluorescence scoring; screened at 20 µM (by protocol)
Summary of the method: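 Incubation: overnight exposure of larvae to compound plus PED6 / Test system: live zebrafish larvae aged 5-7 days, whole organism / Amount: 5 larvae per well / Read-out basis: visual per-well fluorescence inhibition score / Signal: visual fluorescence microscopy scoring of gall bladder, gut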

[9] = loss of swimming-algae plug formation – whole organism, Chlamydomonas reinhardtii, WT vs cilia-less mutant, absorbance, 96-well, primary screen (AID 463189); details: Chlamydomonas reinhardtii gravitaxis, OD600 absorbance, 2 days; at 10 µM; stronger effect = higher value;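 note: 0% = wild type cc124 cells in DMSO and 100% = ciliumless bld1 mutant cells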
[10] = measured here: cell density z-score
[11] = measured here: nuclear c-Myc green intensity z-score
[12] = measured here: nuclear pErk red intensity z-score, stronger effect = higher value

Compound	cell count [1]	inhibition [1]	inhibition [2]	nuclei count [2] [%]	z-score [3, 10]	z-score [3, 11]	z-score [3, 12]	inhibition [4]	fluorescence slope [5]	NADPH fluorescence slope [6]	fluorescence slope [7]	outcome [8]	inhibition [9]
CCSc1nnc(NC(=O)NCC(F)(F)F)s1	580	-4.9% (inactive)	31.5% (inactive)	96.4	1.02	-0.999	-0.913	9.07% (inactive)	-0.469 (inactive)	-3.9e-05 (inactive)	0.00649 (inactive)	inactive	-11.4% (inactive)
COc1cc(/C=N/n2nnnc2N)ccc1O	594	-13% (inactive)	-19.6% (inactive)	150	0.109	-0.705	-0.571	17.7% (inactive)	-0.448 (inactive)	-0.000221 (inactive)	0.00627 (inactive)	inactive	14% (inactive)
COC(=O)C(NC(=O)c1ccc(F)cc1)(Nc1nc(C)cs1)C(F)(F)F (stereo not drawn)	695	-6.3% (inactive)	-18.4% (inactive)	151	-0.266	-0.66	0.98	-3.95% (inactive)	-0.444 (inactive)	-4.6e-05 (inactive)	0.00339 (inactive)	inactive	7.8% (inactive)
N#Cc1c2c(c(-c3ccco3)[nH]c1=O)CCCC2	576	-5% (inactive)	-60.2% (inactive)	152	-0.652	0.857	0.409	-5.81% (inactive)	-0.435 (inactive)	-0.000117 (inactive)	0.00432 (inactive)	inactive	17% (inactive)
Cc1ccc(C(=O)/C=C/Nc2ccccn2)cc1	361	-5.9% (inactive)	-98.9% (inactive)	104	0.761	0.782	-1.14	15.4% (inactive)	-0.455 (inactive)	-3.3e-05 (inactive)	0.00424 (inactive)	inactive	35.5% (inactive)
CCN(CC)CCN1C(=O)C(=O)/C(=C(/O)c2c(C)[nH]c(C(=O)OC)c2C)C1c1ccccc1 (stereo not drawn)	727	-3.9% (inactive)	-88% (inactive)	165	0.278	0.96	0.24	-11.9% (inactive)	-0.485 (inactive)	-4.8e-05 (inactive)	0.0049 (inactive)	inactive	13.3% (inactive)
CCOC(=O)N1CCN(C2OC(=O)c3ccccc32)CC1 (stereo not drawn)	380	0.8% (inactive)	-125% (inactive)	146	-0.546	-0.533	-0.506	24.4% (inactive)	-0.459 (inactive)	-0.000295 (inactive)	0.00469 (inactive)	inactive; toxic	14% (inactive)
N#Cc1c(NCCN)nc(NCc2ccccc2)c2c1CCN(Cc1ccccc1)C2	566	3% (inactive)	-151% (inactive)	145	0.625	-0.717	1.05	3.42% (inactive)	-0.466 (inactive)	-8.7e-06 (inactive)	0.00448 (inactive)	active; weak signal in gallbladder and intestine	15.7% (inactive)
Cn1c(=O)c2c(nc(Br)n2Cc2ccc3ccccc3c2)n(C)c1=O	623	-9.2% (inactive)	-12.5% (inactive)	163	-0.362	-0.997	0.811	-8.95% (inactive)	-0.5 (inactive)	-5.2e-05 (inactive)	0.00605 (inactive)	inactive	5.52% (inactive)
CCC(=O)Nc1nc2ccccc2n1Cc1ccccc1C	480	-2.1% (inactive)	-158% (inactive)	114	0.4	0.0083	0.265	-3.97% (inactive)	-0.407 (inactive)	1.4e-06 (inactive)	0.00508 (inactive)	inactive	-13.6% (inactive)
Cn1c(=O)c2c(nc(NCc3ccco3)n2Cc2ccc(Cl)cc2Cl)n(C)c1=O	644	3.3% (inactive)	-21.8% (inactive)	104	-0.0402	-0.421	0.466	12.8% (inactive)	-0.405 (inactive)	-1.9e-05 (inactive)	0.00546 (inactive)	inactive	-11.8% (inactive)
Cc1cc(C(=O)O)c(CSc2ncn[nH]2)o1	652	-7.4% (inactive)	-48.6% (inactive)	174	-1.18	1.91	1.7	-5.81% (inactive)	-0.455 (inactive)	-0.000158 (inactive)	0.0045 (inactive)	inactive	-11% (inactive)
CCCCSc1nc(O)c(C2OC(=O)c3c2ccc(OC)c3OC)c(=O)n1C (stereo not drawn)	559	1.9% (inactive)	57.7% (active)	95.8	-2.21	-0.0853	0.751	9.91% (inactive)	-0.372 (inactive)	-2.3e-05 (inactive)	0.00535 (inactive)	inactive	32.4% (inactive)
CCOC(=O)c1[nH]c2ccc(F)cc2c1NC(=O)CCN1CCSCC1	617	-1.1% (inactive)	-124% (inactive)	130	-0.422	0.0168	1.05	1.42% (inactive)	-0.455 (inactive)	-0.000125 (inactive)	0.00431 (inactive)	inactive	-7.59% (inactive)
COC(=O)c1cc(Br)c(=O)n(Cc2ccco2)c1	518	-0.8% (inactive)	34.7% (inactive)	159	-0.341	0.91	-1.02	1.9e-07% (inactive)	-0.411 (inactive)	-3.2e-05 (inactive)	0.00519 (inactive)	inactive	-6.69% (inactive)
O=C(NCCN1CCCCC1)/C(=N\O)c1ccccc1	515	-13% (inactive)	18.4% (inactive)	155	1.4	0.164	-0.171	23.8% (inactive)	-0.4 (inactive)	-3.3e-05 (inactive)	0.00408 (inactive)	inactive	2.85% (inactive)
C=C(C)CSc1nnc2n(C)c(=O)c3c4c(sc3n12)CCC4	334	8.5% (inactive)	-1.8% (inactive)	118	1.02	-0.186	-0.897	15.4% (inactive)	-0.438 (inactive)	-0.000119 (inactive)	0.00483 (inactive)	inactive	41.8% (inactive)
CC1(C)Cc2c(sc3ncn4nc(-c5ccco5)nc4c23)CO1	629	6.6% (inactive)	-31.6% (inactive)	112	-0.299	0.915	-1.17	-7.67% (inactive)	-0.432 (inactive)	-4.1e-05 (inactive)	0.00512 (inactive)	inactive	16.9% (inactive)
COC(=O)CSCC(=O)Nc1cc2c(cc1C(C)=O)OCO2	333	-6.3% (inactive)	-95.3% (inactive)	76.4	0.0556	-1.11	1.67	-4.78% (inactive)	-0.452 (inactive)	1.5e-05 (inactive)	0.00475 (inactive)	inactive	22.6% (inactive)
C=CCOc1ccc(C2/C(=C(\O)c3ccc(F)cc3)C(=O)C(=O)N2CCCN(C)C)cc1 (stereo not drawn)	672	-13.7% (inactive)	-142% (inactive)	172	1.58	1.06	-0.378	4.25% (inactive)	-0.451 (inactive)	-4.3e-05 (inactive)	0.00492 (inactive)	inactive	14.7% (inactive)
CN1CCN(c2c3c(c(C#N)c4nc5ccccc5n24)CCCC3)CC1	514	0.8% (inactive)	-60.7% (inactive)	130	1.3	-0.661	-1.13	5.95% (inactive)	-0.35 (inactive)	-3.3e-05 (inactive)	0.00748 (inactive)	inactive	-10.8% (inactive)
O=C(CN1CCc2[nH]c3ccccc3c2C1)N1CCCCC1	538	3.2% (inactive)	-91.5% (inactive)	124	-1.09	-0.293	-0.987	3.42% (inactive)	-0.446 (inactive)	-8.6e-05 (inactive)	0.00512 (inactive)	inactive	-5.72% (inactive)
Cc1c(=O)n(OCc2c(F)cccc2F)c2ccccc2[n+]1[O-]	542	-10.8% (inactive)	-125% (inactive)	163	-0.166	-0.624	-0.0317	3.97% (inactive)	-0.406 (inactive)	-4.3e-05 (inactive)	0.00531 (inactive)	inactive	-0.428% (inactive)
CC1(C)Cc2[nH]c(=S)c(C#N)cc2CO1	531	-11.7% (inactive)	-90.9% (inactive)	118	0.165	0.751	-0.483	-5.81% (inactive)	-0.459 (inactive)	-0.000113 (inactive)	0.0062 (inactive)	inactive	-14% (inactive)
COc1ccc(CCn2c(C)cc3c(c2=O)C(c2ccc4c(c2)OCO4)C(C#N)=C(N)O3)cc1OC (stereo not drawn)	697	-0.5% (inactive)	-141% (inactive)	170	1.12	0.0675	-1.33	9.61% (inactive)	-0.468 (inactive)	-4.4e-05 (inactive)	0.00505 (inactive)	inactive	5.67% (inactive)
CCN(CC)CCCN1C(=O)C(=O)/C(=C(/O)c2ccc3c(c2)CC(C)O3)C1c1cccnc1 (stereo not drawn)	574	-10.8% (inactive)	68% (inactive)	83.2	-1.33	0.323	0.536	6.04% (inactive)	-0.502 (inactive)	-2.4e-05 (inactive)	0.00627 (inactive)	inactive	13.2% (inactive)

From PubChem BioAssay
